# What was measured:
# Type in all cases: in vivo, C57BL/6N mice
# [1] = Body weight in BLM-induced mouse PF model; conditions: mice that received BLM, no SCGB3A2 treatment
# In short: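 C57BL/6N mice (7–8 weeks old, n = 10 per group) received one intratracheal dose of BLM (1.5 units/kg) by intubation, or PBS as control. Body weight was tracked over the 21-day study and expressed relative to the group's average day 0 weight, which was set as 100%.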
# [2] = test system: Mmp2 mRNA; assay: Quantitative RT-PCR of Mmp2 mRNA in lungs of PF model; conditions: for increase of Mmp2 mRNA level vs PBS-treated control lungs: qRT-PCR normalised to β-actin, mean ± SD
# In short: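 Mouse lung Mmp2 mRNA was measured by qRT-PCR (Superscript II RT) with gene-specific Mmp2 and β-actin primers. Cycling was 50 °C for 2 min and 95 °C for 10 min, then 40 cycles of 95 °C for 15 s and 60 °C for 40 s. Values were normalised to β-actin by ΔΔCt, with day-21 PBS lungs set as 1. Samples were taken on days 7/14/21 post-BLM; mean ± SD.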
# [3] = test system: collagen fibers; assay: Masson's trichrome staining of collagen in lung sections; conditions: day 21; SCGB3A2 0.25 mg/kg/day i.v. for five days from day 7 after BLM
# In short: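 Lungs were inflated and fixed in 4% paraformaldehyde, embedded in paraffin, cut into 4-μm whole-lung sections and stained with Masson's trichrome (collagen blue), with H&E alongside. Lungs were collected on day 21.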
# [4] = test system: MMP-2; assay: Western blot of active MMP-2 protein in lungs; conditions: day 21 PF model, SCGB3A2-treated
# In short: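 Minced lung was lysed in RIPA buffer (Tris, NaCl, SDS, deoxycholate, Triton X-100, EDTA, NaF, orthovanadate) with protease inhibitors. Lysates were reduced, run on 10% SDS-PAGE, transferred to PVDF and blocked in TBS-Tween with 5% milk. Blots were probed with rabbit anti-MMP-2 ([…]) and β-actin, then an HRP secondary, and read by chemiluminescence on film or imager. Lungs were taken on day 21.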
# [5] = target: MMP-2 (Mus musculus, UniProt P33434); assay: Fluorescence microscopy of cleaved MMP-P12 in lung sections; conditions: SCGB3A2-treated lung sections
# Chain of MMP-2 (Mus musculus, UniProt P33434) (P33434 110-662): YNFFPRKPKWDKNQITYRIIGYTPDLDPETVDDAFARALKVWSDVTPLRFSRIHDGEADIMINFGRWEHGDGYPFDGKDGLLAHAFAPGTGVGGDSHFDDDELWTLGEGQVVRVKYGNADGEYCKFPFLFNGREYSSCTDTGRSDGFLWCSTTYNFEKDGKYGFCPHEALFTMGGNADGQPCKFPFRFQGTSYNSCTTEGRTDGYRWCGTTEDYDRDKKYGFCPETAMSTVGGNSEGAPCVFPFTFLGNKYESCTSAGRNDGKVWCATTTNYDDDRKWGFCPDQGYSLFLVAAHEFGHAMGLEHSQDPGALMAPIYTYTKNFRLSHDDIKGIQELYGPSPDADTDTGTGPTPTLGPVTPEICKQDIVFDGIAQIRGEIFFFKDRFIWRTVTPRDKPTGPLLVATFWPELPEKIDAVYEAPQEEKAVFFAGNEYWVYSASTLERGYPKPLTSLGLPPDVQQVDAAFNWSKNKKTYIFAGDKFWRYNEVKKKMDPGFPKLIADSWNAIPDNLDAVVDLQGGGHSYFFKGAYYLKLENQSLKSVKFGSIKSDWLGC
# In short: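 Fibrotic mouse lungs were frozen, and 10 μm sections were air-dried, fixed in cold acetone for 20 min, air-dried for 30 min at RT and blocked with 10% BSA for 30 min. Sections were incubated with rabbit anti-MMP2 (10 μg/mL) for 60 min at RT in the dark, then Cy3 donkey anti-rabbit, and mounted in DAPI. Cy5.5 from the cleaved probe was viewed directly by epifluorescence at ×400.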
MMP-P12 cleavage (green) and MMP-2 (red) signals in lung sections [5],Molecule,body weight loss by day 21 [1],increase of Mmp2 mRNA level vs PBS-treated control lungs ([2]; day 7 post-BLM administration) [folds],increase of Mmp2 mRNA level vs PBS-treated control lungs ([2]; day 14 post-BLM administration) [folds],increase of Mmp2 mRNA level vs PBS-treated control lungs ([2]; day 21 post-BLM administration) [folds],"Mmp2 mRNA expression vs no treatment group ([2]; day 21 PF model, SCGB3A2-treated, qRT-PCR)",collagen expression in lungs vs BLM only-treated group [3],active MMP-2 protein expression vs no treatment group [4]
,bleomycin [BLM],~ 20%,4.25±0.84,6±1.05,9±1.87,,,
weak,"SCGB3A2: purified recombinant mouse secretoglobin 3A2 protein, given as treatment for PF (protein, UniProt Q920H1 22-91, looked up) Secretoglobin family 3A …: LLINRLPVVDKLPVPLDDIIPSFDPLKMLLKTLGISVEHLVTGLKKCVDELGPEASEAVKKLLEALSHLV",,,,,decreased,much lower,decreased

# — article PMC3672268 (Molecular pharmaceutics, 2013)
